Only some compounds are listed: those with a hit (about 1.8% of all), similar ones and a draw of the others.
CHRM4 antagonist = blocks acetylcholine activation of human M4 receptor. P08173. CHO-hM4 cells, ACh EC80, Fluo-8 calcium fluorescence. inhibition, % at 3 µM. actives 0.73% (n = 360,000). AID 624125;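 active = inhibition above its plate's cutoff, the mean inhibition of sample wells plus 3 SD, cut at about 27% in these data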;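 also: 0% = acetylcholine EC80 with DMSO and 100% = DMSO without agonist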
M4 PAM = positive allosteric modulators of human muscarinic M4 receptor; P08173; CHO-K1 hM4/Gqi5, Fluo-8 calcium fluorescence, ACh EC20; 0% = ACh EC20, 100% = maximal ACh; activation, % at 3 µM; actives 0.4% (n = 360,000);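 active = activation above its plate's cutoff, the mean activation of sample wells plus 3 SD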
CHRM5 antagonist = blocks acetylcholine activation of human M5 receptor. P08912. CHO-hM5 cells, Fluo-8 calcium fluorescence, ACh EC80. inhibition, % at 3 µM. actives 0.59% (n = 360,000). AID 624040;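 active = inhibition above a per-plate cutoff, the mean of that plate's test compounds plus 3 SD, cut at about 27% in these data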;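 also: 0% = acetylcholine EC80 with DMSO and 100% = DMSO without agonist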
Target sequence (P08912 whole entry, looked up): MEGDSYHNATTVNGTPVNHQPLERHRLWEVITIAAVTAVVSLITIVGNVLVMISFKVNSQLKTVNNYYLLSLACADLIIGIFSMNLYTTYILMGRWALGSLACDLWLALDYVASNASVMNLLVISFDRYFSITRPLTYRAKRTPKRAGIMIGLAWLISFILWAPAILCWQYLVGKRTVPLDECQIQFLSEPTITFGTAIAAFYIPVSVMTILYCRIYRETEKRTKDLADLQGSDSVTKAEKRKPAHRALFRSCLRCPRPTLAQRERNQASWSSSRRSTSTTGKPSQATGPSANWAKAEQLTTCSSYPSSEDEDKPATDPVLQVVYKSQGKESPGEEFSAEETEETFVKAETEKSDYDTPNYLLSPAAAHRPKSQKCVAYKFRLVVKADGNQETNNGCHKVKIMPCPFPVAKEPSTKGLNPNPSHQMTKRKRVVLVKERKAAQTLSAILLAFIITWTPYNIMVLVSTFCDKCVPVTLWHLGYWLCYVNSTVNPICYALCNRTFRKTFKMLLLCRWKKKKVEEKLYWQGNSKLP
M4 ag = agonists of human muscarinic M4 receptor (CHRM4); P08173; CHO-K1 hM4/Gqi5, Fluo-8 calcium fluorescence; vehicle 0%, full acetylcholine response 100%; activation, % at 3 µM; actives 0.14% (n = 360,000); AID 624127;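 active = activation above the run mean over all test wells plus 3 SD, cut at about 32% in these data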;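 also: peak over basal fluorescence ratio per well then scaled between controls; 0% = DMSO wells and 100% = acetylcholine at EC100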
CHRM5 agonist = CHRM5 agonism in calcium assay | CHO-K1 hM5 cells, Fluo-8 calcium fluorescence; 0% DMSO wells, 100% maximal acetylcholine response | AID 624037 | P08912 | activation, % at 3 µM | actives 0.19% (n = 360,000);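 active = activation above the run's mean over test compounds plus 3 SD, cut at about 23% in these data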;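 also: signal is peak over basal fluorescence ratio across the kinetic read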
CHRM5 PAM = positive allosteric modulators of human muscarinic M5 receptor | P08912 | CHO-K1 hM5, Fluo-8 calcium, ACh EC20 PAM; 0% = ACh EC20, 100% = ACh EC100 | activation, % at 3 µM | actives 0.3% (n = 360,000);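 active = activation above the run cutoff, the mean activation of all test compounds plus 3 SD, cut at about 18% in these data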
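Assay system – human M5 receptor in CHO-K1 cells · Read-out – % activation, ACh-normalized · Technique – Fluo-8 calcium fluorescence · Dosing – single-point, 3 µM nominal · Incubation – Fluo-8 loading 80 min at 37 °C plus 30 min room temperature · Repeats – singlicate, one well per test compound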
Starred values were filed as active, the others as inactive.

SMILES | CHRM4 antagonist | M4 PAM | CHRM5 antagonist | M4 ag | CHRM5 agonist | CHRM5 PAM
Cn1cc(CNC(=O)c2cc(COc3ccc4c(c3)CCCC4)on2)cn1 | 3 | 3 | 4 | 8 | -4 | -2
COc1ccc(CCNC(=O)C2CC(O)CN2S(=O)(=O)c2ccc(Cl)cc2)cc1OC (configuration not stated) | -4 | 2 | 9 | 1 | 1 | 5
C[C@H]1CN([C@@H](C)CO)C(=O)c2cccc(NC(=O)Nc3ccc(C(F)(F)F)cc3)c2O[C@H]1CN(C)C | -1 | 17 | -5 | 0 | 2 | 21*
O=C(Nc1ccccc1Cl)NN1CCCCCC1 | -4 | 3 | 2 | -2 | 1 | 3
COc1ccc(CNC[C@@H](CCCCN(C)Cc2ccc(OC)cc2)N2C[C@H](c3ccccc3)N(CCc3ccc(Cl)c(Cl)c3)C(=O)C2=O)cc1 | 21 | 3 | 14 | 60* | -3 | -3
Cc1nc2c(=O)n(C)c(=O)n(C)c2nc1Cl | 25 | -12 | 28* | -2 | -3 | -12
COc1cccc(OC)c1OCCCCCCN1CCN(C)CC1 | -7 | 2 | 2 | 1 | -6 | 1
CN1CCC(Oc2ccccc2Sc2ccccc2)CC1 | 74* | -43 | 78* | 10 | -6 | -19
COc1ccc(-c2nc3ccccc3nc2-c2ccc(OC)c(OC)c2)cc1OC | -1 | 0 | 39* | 8 | -13 | -7
COc1ccc(C(N)c2csc(Nc3ccc(S(C)(=O)=O)cc3)n2)cc1 (configuration not stated) | 5 | 2 | 3 | 1 | 2 | 3
O=C(COc1ccc(Br)cc1)N1CCOCC1 | -11 | 4 | -19 | 1 | 0 | 18*
Cn1c(-c2cccc([N+](=O)[O-])c2)cnc1NCc1cccc(F)c1 | -5 | -5 | 2 | 0 | -21 | -2
CCN(CC)c1c([N+](=O)[O-])c(=O)n(C)c2ccccc12 | -1 | 4 | 3 | -1 | -4 | 8
Cc1ccc(NC2CCCN(C(=O)C3CCCCC3)C2)cc1C (configuration not stated) | 6 | -2 | -14 | 0 | 3 | 21*
COc1ccc(CN2CCNC(=O)C2CC(=O)NC2CC(C)(C)CC(C)(C)C2)cc1OC (configuration not stated) | 6 | -3 | 5 | 1 | -4 | -2
O=C1Nc2ccc(Br)cc2C12NNc1ccccc1O2 (configuration not stated) | 21 | -6 | 31* | 24 | 22 | -13
Cc1ccc(Oc2ncccc2/C=N/OCc2ccc(Cl)cc2Cl)cc1 | -4 | 4 | -6 | 0 | -1 | 2
C[N+]1(CCCOC(=O)C2(c3ccccc3)CCCC2)CCOCC1 | 78* | -39 | 87* | 1 | -6 | -19
Cc1cc(C=C2C(=O)CCCC2=O)c(C)n1-c1ccccc1 | 6 | 30* | -1 | 1 | -1 | 2
CN(C(=O)COC(=O)COc1ccc(Cl)cc1Cl)c1c(N)n(Cc2ccccc2)c(=O)[nH]c1=O | -4 | 12 | 4 | 2 | 1 | 2
CCOC(=O)c1cnc2ccccc2c1NCCO | 0 | 5 | 0 | 0 | -12 | -10
Cc1cc(=O)n(-c2ccc3ccccc3n2)[nH]1 | 19 | 34* | -2 | 0 | 1 | 3
O=C(Nc1ccc(F)cc1)C(c1cc2ccccc2o1)N1CCN(CC(=O)N2CCCC2)CC1 (configuration not stated) | 1 | 3 | 8 | 2 | 2 | -4
CN1CCN(S(=O)(=O)c2ccc(NC(=O)c3ccccc3Cl)cc2)CC1 | 2 | -4 | 7 | 1 | -4 | -4
CC(=O)Nc1c(NC(C)C)c2ccccc2oc1=O | -2 | 9 | -2 | 0 | -2 | 22*
CCN(CC)c1ccc(Nc2nc(N3CCOCC3)c3ccccc3n2)cc1 | 20 | -21 | 30* | 7 | -5 | -15
